Activity calls are given as the source filed them. The calls are words filed in the database; no cut-off is given here.

Data set [1] has as its system HFF. Briefly: Antiinflammatory activity in human foreskin fibroblast assessed as inhibition of IL-1-beta-induced MMP1 production at 1 uM treated for 24 hrs before IL1-beta challenge measured after 24 hrs by Western blot analysis. It counts as functional, cell-based. An outline of the steps:
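Fibroblasts were grown in DMEM with 10% FBS at 37 °C under 5% CO2, seeded at 2 × 10⁵ cells/mL, grown to confluence, and treated for 24 h. Secreted MMP-1 was measured by western blot. Blots were blocked in TBS with 5% skim milk and 0.05% Tween-20 for 1 h at room temperature, incubated with primary antibody overnight at 4 °C, then with HRP secondary antibody for 1 h at room temperature.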

The subject of data set [2] is HFF. Put plainly: Cytotoxicity against human foreskin fibroblast at 1 uM. The class given is cell-based.

In the case of `Oc1ccc([C@@H]2c3c(O)cc(O)cc3[C@@H]3c4c(cc(O)cc4[C@H]2[C@@H]2c4cc(O)c([C@@H](c5ccc(O)cc5)[C@@H]5c6c(c(O)cc7c6[C@@H](c6cc(O)cc(O)c6)[C@H](c6ccc(O)cc6)O7)[C@H](c6cc(O)cc7c6[C@H](c6cc(O)cc(O)c6)[C@@H](c6ccc(O)cc6)O7)[C@H]5c5ccc(O)cc5)c5c4[C@@H](c4cc(O)cc(O)c4[C@H]2c2ccc(O)cc2)[C@H](c2ccc(O)cc2)O5)O[C@H]3c2ccc(O)cc2)cc1` [VATERIAPHENOL A], the inhibition entry in the data set on HFF [1] was “Active”. Also, the Activity entry with HFF [2] was “Non-toxic”.
On to `OC[C@H]1O[C@@H](Oc2cc(O)cc([C@@H]3c4c(/C=C/c5ccc(O)cc5)cc(O[C@@H]5O[C@H](CO)[C@@H](O)[C@H](O)[C@H]5O)cc4O[C@H]3c3ccc(O)cc3)c2)[C@H](O)[C@@H](O)[C@@H]1O`, for which, in the data set on HFF [1], the inhibition entry is “inactive”.
For `Oc1ccc([C@H]2c3c(O)cc(O)cc3[C@@H]3c4c(cc(O)cc4[C@H]2O)O[C@H]3c2ccc(O)cc2)cc1`, in the data set on HFF [1], the inhibition result was “inactive”.
For `Oc1ccc([C@H]2c3c(O)cc4c(c3[C@@H]3[C@@H](c5ccc(O)cc5)c5c(O)cc6c(c5[C@H]23)[C@@H](c2cc(O)cc(O)c2)[C@H](c2ccc(O)cc2)O6)[C@@H](c2cc(O)cc(O)c2)[C@H](c2ccc(O)cc2)O4)cc1` [STENOPHYLLOL C], the inhibition result in the data set on HFF [1] was “Active”. In the data set with HFF [2], the Activity entry is given as “Non-toxic”.
Turning to `OC[C@H]1O[C@@H](Oc2cc3c4c(c2)[C@@H]([C@@H]2c5cc(O)cc6c5[C@@H](c5cc(O)cc(O)c5[C@H]2c2ccc(O)cc2)[C@H](c2ccc(O)cc2)O6)[C@H](c2ccc(O)cc2)c2c(O)cc(O)cc2[C@H]4[C@H](c2ccc(O)cc2)O3)[C@H](O)[C@@H](O)[C@@H]1O` [VATALBINOSIDE A], the inhibition result in the data set with HFF [1] is “Active”. Further, the Activity result in the data set with HFF [2] is “Non-toxic”.
Regarding `Oc1ccc([C@@H]2c3c(O)cc(O)cc3[C@@H]3c4c(cc(O)c5c4[C@@H]2[C@H](c2ccc(O)cc2)[C@H]5c2cc(O)cc4c2[C@@H](c2cc(O)cc(O)c2)[C@H](c2ccc(O)cc2)O4)O[C@H]3c2ccc(O)cc2)cc1` [Vaticanol B], in the data set with HFF [1], the inhibition result was “Active”. The Activity result in the data set with HFF [2] is “Non-toxic”.
As to `Oc1ccc(/C=C\c2cc(O)cc3c2[C@@H](c2cc(O)cc(O)c2)[C@H](c2ccc(O)cc2)O3)cc1`, the inhibition result in the data set with HFF [1] is “inactive”.
Turning to `Oc1ccc([C@@H]2c3c(O)cc4c(c3[C@@H]3c5c(O)cc6c(c5[C@H]2[C@H]3c2ccc(O)cc2)[C@@H](c2cc(O)cc(O)c2)[C@H](c2ccc(O)cc2)O6)[C@@H](c2cc(O)cc(O)c2)[C@H](c2ccc(O)cc2)O4)cc1` [VATICANOL C], in the data set with HFF [1], the inhibition result is “Active”. Further, the Activity result in the data set with HFF [2] is “Non-toxic”.
As for `Oc1ccc([C@@H]2c3c(O)cc(O)cc3[C@@H]3c4c(cc(O)cc4[C@H]2[C@@H]2c4cc(O)cc5c4[C@@H](c4cc(O)cc(O)c4[C@H]2c2ccc(O)cc2)[C@H](c2ccc(O)cc2)O5)O[C@H]3c2ccc(O)cc2)cc1`, the inhibition entry in the data set with HFF [1] is “Active”. Besides, the Activity result in the data set with HFF [2] is “Non-toxic”.
For `Oc1ccc(/C=C/c2cc(O)cc3c2[C@@H](c2cc(O)cc(O)c2)[C@H](c2ccc(O)cc2)O3)cc1`, the inhibition entry in the data set on HFF [1] was “inactive”.

These data come from ChEMBL document CHEMBL1221396, “Resveratrol oligomers from Vatica albiramis” (J Nat Prod, 2010).
